Test system: MS2 coat protein
Assay: apparent Kd, MS2 coat protein; higher = weaker binding; RNA-MaP array; FMN 200 µM where present
Summary of the method: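 The titrant was SNAP-549-labelled MS2 coat protein, run from 0.7 or 1.5 nM in doubling steps to 3 µM. It was applied to designs transcribed by stalled E. coli RNA polymerase on Illumina sequencing-chip clusters, without ligand first and then with constant ligand, in 100 mM Tris-HCl pH 7.5, 80 mM KCl, 4 mM MgCl2, BSA, DTT, yeast tRNA and Tween-20. The apparent Kd is the median of filtered per-cluster binding-curve fits, with green signal normalised to red-channel RNA signal and control-cluster median Fmax.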

[1] = designed as: OFF switch for flavin mononucleotide, no ligand
[2] = ligand present: flavin mononucleotide, designed as: OFF switch for flavin mononucleotide
[3] = designed as: ON switch for flavin mononucleotide, no ligand
[4] = ligand present: flavin mononucleotide, designed as: ON switch for flavin mononucleotide

## UUGAGGUAGGAGAAGGACAGAGGCGGAAACACAAACAUGAGGAUCACCCAUGUAGGAUAUCCUAACUAACGAGGAUACCUCAAG
[1]
  apparent Kd: 6.49 nM
[2]
  apparent Kd: 7.53 nM

## UUGCAGUCGUCAGGAUAUAGUAUUACGGCCUUUCAUUUCUUCAUACAUGAGGAUCACCCAUGUCGCUAGAAGGGCUUAUCGCUU
[1]
  apparent Kd: 14.8 nM
[2]
  apparent Kd: 13.2 nM

## UUGCGGUAGGAGAAGGACAGAGGCGGAAACACAAACAUGAGGAUCACCCAUGUAGGAUAUCCUACCUAACGCGGAUACCUCCAG
[1]
  apparent Kd: 14 nM
[2]
  apparent Kd: 39.6 nM

## UUGCGGUCAGGAUAUGCAUGGCGGGACUUGCGUCGUGGCGUGGAGAAGGGACAUGAGGAUCACCCAUGUGGAGA
[1]
  apparent Kd: 88.2 nM
[2]
  apparent Kd: 65.7 nM

## UUGCUCGUGUGAGGAUAUGCCGCCGUUUCGGCUGCAGAAGGUACUCUGUUACAUGAGGAUCACCCAUGUCUCUGUUGUUUCGUG
[3]
  apparent Kd: 39 nM
[4]
  apparent Kd: 47.5 nM

## UUGGACGUCAUAGGAUAUGUAGGAUAUUCCUACAUGAGGAUCACCCAUGUUGACAUGGAAGAAGGACAGAAGGACGAUGUCCAU
[3]
  apparent Kd: 665 nM
[4]
  apparent Kd: 10.7 nM

## UUGGACGUCGUAGGACAUGUAGGAUAUUCCUACAUGAGGAUCACCCAUGUUGACAUGGAAGAAGGACAGAAGGACGAUGUCCAU
[3]
  apparent Kd: 723 nM
[4]
  apparent Kd: 46.9 nM

## UUGGACGUCGUAGGAUAUGUAGGAUAUUCCGACAUGAGGAUCACCCAUGUUGACAUGGAAGAAGGACAGAAGGACGAUGUCCAU
[3]
  apparent Kd: 4.14 nM
[4]
  apparent Kd: 3.48 nM

## UUGGACGUCGUAGGAUAUGUAGGAUAUUCCUACAUGAGGAUCACCCAUGUUGACAUGAAAGAAGGACAGAAGGACGAUGUCCAU
[3]
  apparent Kd: 144 nM
[4]
  apparent Kd: 5.77 nM

## UUGGACGUCGUAGGAUAUGUAGGAUAUUCCUACAUGAGGAUCACCCAUGUUGACAUGGAAGAAGGACAGAAGGAAGAUGUCCAU
[3]
  apparent Kd: 776 nM
[4]
  apparent Kd: 13.9 nM

## UUGGACGUCGUAGGAUAUGUAGGAUAUUCCUACAUGAGGAUCACCCAUGUUGACAUGGAAGAAGGGCAGAAGGACGAUGUCCAU
[3]
  apparent Kd: 548 nM
[4]
  apparent Kd: 8.38 nM

## UUGGACGUCGUAGGAUAUGUAGGAUAUUUCUACAUGAGGAUCACCCAUGUUGACAUGGAAGAAGGACAGAAGGACGAUGUCCAU
[3]
  apparent Kd: 123 nM
[4]
  apparent Kd: 5.64 nM

## UUGGACGUCGUAGGAUUUGUAGGAUAUUCCUACAUGAGGAUCACCCAUGUUGACAUGGAAGAAGGACAGAAGGACGAUGUCCAU
[3]
  apparent Kd: 87.3 nM
[4]
  apparent Kd: 5.51 nM

## UUGGAGUACGUAGGAUAUGUAGGAUAUUCCUACAUGAGGAUCACCCAUGUUGACAUGGAGGAAGGACAGAAGGACGUGCUCCAU
[3]
  apparent Kd: 435 nM
[4]
  apparent Kd: 241 nM

## UUGGGACAUGAGGAUCACCCAUGUAAGGAUAUUGGCGCGCCGGCUCUGUCUGUUCCGCCGAGAAGGUACACGUU
[1]
  apparent Kd: 104 nM
[2]
  apparent Kd: 173 nM

## UUGGGACUAUCAGGAUAUGGUGUAGCCUAGUAAAGGACAUGAGGAUCACCCAUGUACCAUUGGUACCAGAAGGGAUGAUCCUAC
[3]
  apparent Kd: 173 nM
[4]
  apparent Kd: 46 nM

## UUGGUAUUCGUAGGAUAUCUGUCGCCACCGUGUGGAGAAGGACGAACAUGAGGAUCACCCAUGUAUCAUGGUGUGGGCGUUGUU
[1]
  apparent Kd: 85.8 nM
[2]
  apparent Kd: 89.9 nM

## UUGGUGUCAGGAUAUGCUUAAUGUGUUUUAUUAUAAUAUAUACAUGAGGAUCACCCAUGUAGAAGGGACGUUGU
[1]
  apparent Kd: 60.6 nM
[2]
  apparent Kd: 53.2 nM

## UUGUACCGGUGAGGAUAUUUUUGAUAGAACUUUAUGAUAUACAUGAGGAUCACCCAUGUUACUUUAAAGAAGGCAUCGGAUUAU
[1]
  apparent Kd: 19.4 nM
[2]
  apparent Kd: 15.3 nM

## UUGUCGCAUGUAGGAUAUGUAUGUUAUUAUCAUACAGAAGGACAUGAGGAUCACCCAUGUGUAUUAUUAUUAUAUGUUACAUAU
[1]
  apparent Kd: 20.4 nM
[2]
  apparent Kd: 19.8 nM

## UUGUCUCAUGAGAAGGACAUGAGGAUCACCCAUGUAGGAUAUCAUGGGUCAGUGGAAUUGAAUCUUCGGAUUCAAUAACUCUAC
[3]
  apparent Kd: 15 nM
[4]
  apparent Kd: 7 nM

## UUGUUACAUGAGGAUCACCCAUGUGAGGAUAUGGUUCGGUACUGUCCUGUCGCGUACUCCAGAAGGCACAUGUU
[1]
  apparent Kd: 63.6 nM
[2]
  apparent Kd: 182 nM

## UUGUUAGGGAGAGGAUAUUGACAUGAGGAUCACCCAUGUACUUGGGAGUGUUUACUGAAUUCUUACGAGAAGGCUUACAAAUUU
[1]
  apparent Kd: 165 nM
[2]
  apparent Kd: 105 nM

## UUGUUAUAUGUAGGAUAUGCGUGUUAUUAUUAUGCAGAAGGACAUGAGGAUCACCCAUGUGUAUUAUUAUUAUAUAUUAUAUAU
[1]
  apparent Kd: 20.3 nM
[2]
  apparent Kd: 18.1 nM

## UUGUUAUGUGUAGGAUAUGCAUAUUAUUAUUAUGCAGAAGGACAUGAGGAUCACCCAUGUAUAUUAUUAUUAUAUAUUAUAUAU
[1]
  apparent Kd: 28.7 nM
[2]
  apparent Kd: 37 nM

## UUGUUUCGUCAUUAACAUGAGGAUCACCCAUGUAUCGACUCAAAGGAUAUAUAUGCUUGUUUGCAAUAGAAGGUUGAUUGUUGU
[3]
  apparent Kd: 27.9 nM
[4]
  apparent Kd: 26.5 nM

## UUUAAGCGAGGAUAUACAUGAGGAUCACCCAUGUCAAGUAUUCUUGACGCCGUGCUCUGUAGAAGGCGCAAUUA
[1]
  apparent Kd: 65.2 nM
[2]
  apparent Kd: 522 nM

## UUUACAUGAGGAUCACCCAUGUUAAAAUAAUUAAUUAUAAGUGAGGAUAUAUAAAUUAUAAAAUUGUAGAAGGCACUGGGUAUU
[3]
  apparent Kd: 22 nM
[4]
  apparent Kd: 23.4 nM

## UUUACCAGAGGAUAUGCGAAUAAAUAAAACUUUUUUUUUUAACAUGAGGAUCACCCAUGUAGAAGGCUGCUUUU
[1]
  apparent Kd: 25.4 nM
[2]
  apparent Kd: 23.6 nM

## UUUAGUAUCUAGGAUAUCUAGUACAUAGUAUCUAGAGAAGGAGAUACAUGAGGAUCACCCAUGUUCUGUGUUCU
[1]
  apparent Kd: 23.4 nM
[2]
  apparent Kd: 58.4 nM

## UUUAGUUGCGGGCAGGAUAUGUGUUAAAAUACAUGAGGAUCACCCAUGUGCGGGUAUAACACCCGACAGAAGGGCCAAUCGCGAC
[3]
  apparent Kd: 73.6 nM
[4]
  apparent Kd: 24.4 nM

## UUUAUACAUGAGGAUCACCCAUGUCAAUGUAGUCGAGGAUAUGGGCAGCCGUGAGGCGUACUAGAAGGCGAAGAGG
[3]
  apparent Kd: 203 nM
[4]
  apparent Kd: 64.9 nM

## UUUAUAUAGUAAGGAUAUGUAUUAUGUUUAUCAACAGAAGGUACUGACAUGAGGAUCACCCAUGUUUUAGUGUGGGCAUGUAGU
[1]
  apparent Kd: 218 nM
[2]
  apparent Kd: 301 nM

## UUUAUAUUCAGAGGAUAUUAAAGUAGUAUAAUAUAAGAAGGCUGUUUGUUUUGUAAAUUUAUUCUACAUGAGGAUCACCCAUGU
[3]
  apparent Kd: 19.5 nM
[4]
  apparent Kd: 15.7 nM

## UUUAUGUCAGGAUAUGAUUAGAUCUACUUCGGUAGAUCUAAUCAGAAGGGACAUGAGGAUCACCCAUGUUUUUU
[1]
  apparent Kd: 43.8 nM
[2]
  apparent Kd: 223 nM

## UUUAUUUUGCAAGGAUAUGUUUAAUUUUAGUUUCCUUAAACAUGAGGAUCACCCAUGUUAUACUUACAGAAGGUGCAUAAUUUU
[1]
  apparent Kd: 90.6 nM
[2]
  apparent Kd: 52.5 nM

## UUUCAGCUCACAUGAGGAUCACCCAUGUCCGUUCGCCCGGACAGAAGGCACCCAUAACAAUGCGGUGAGGAUAUGUCAGCAAGG
[3]
  apparent Kd: 141 nM
[4]
  apparent Kd: 14 nM

## UUUCAGUCAGGAUAUCGUUAAUUUAAUUGUUUGUAUUAGUUCGAGAAGGGACAUGAGGAUCACCCAUGUACUCU
[1]
  apparent Kd: 19.6 nM
[2]
  apparent Kd: 20 nM

## UUUCUUGGGCAAGGAUAUCCUGUGCGGUUACGGCUCGUGUCUGUCACAUGAGGAUCACCCAUGUGGGAGAAGGUGCCUGCGGUC
[1]
  apparent Kd: 6.09 nM
[2]
  apparent Kd: 6.78 nM

## UUUGAGUGAGGAUAUUGCACCUCUGGGUCACCUCAGAGGUUUGAGAAGGCACAUGAGGAUCACCCAUGUUCCGC
[1]
  apparent Kd: 19.7 nM
[2]
  apparent Kd: 32.2 nM

## UUUGCAACAUGAGGAUCACCCAUGUAGGAUAUCGCUAUUGUAAUCAUGAAACAUGAUUACAAUAGCGAGAAGGACAUAUGCUUU
[1]
  apparent Kd: 20.1 nM
[2]
  apparent Kd: 18.3 nM

## UUUGCAUGACGAGGAUAUCAUUUAUUUCUUGAUUGAGAAGGCGUUCUUUUUACUACCUAACAUGAGGAUCACCCAUGUGACAGU
[3]
  apparent Kd: 16.1 nM
[4]
  apparent Kd: 12.7 nM

## UUUGCAUUCCGAGGAUAUUCAUUUAAUGUCUUCACAUGAGGAUCACCCAUGUGGCGCUUGCGCCGGGAGAAGGCGGUUUGCUUU
[3]
  apparent Kd: 28.6 nM
[4]
  apparent Kd: 29.3 nM

## UUUGGGAGCACAGGAUAUGGCGCGUCGACCGCGCCAGAAGGGUGAUUCUGUUGGUGGCCACAUGAGGAUCACCCAUGUGCCUCC
[3]
  apparent Kd: 42.4 nM
[4]
  apparent Kd: 55.3 nM

## UUUGUCUGUGUGAGGAUAUACUUGUUUGGGUUUUUGUAGAAGGCACAUGAGGAUCACCCAUGUAUUUUGUCGUG
[1]
  apparent Kd: 43.6 nM
[2]
  apparent Kd: 61.6 nM

## UUUGUCUGUGUGAGGAUAUACUUGUUUGGGUUUUUGUAGAAGGCACAUGAGGAUCACCCAUGUAUUUUGUUGUG
[1]
  apparent Kd: 58.3 nM
[2]
  apparent Kd: 75.5 nM

## UUUGUUUAUGCAGGAUAUUGACUUUUAUUUCUACAAGAAGGGCAUUACAUGAGGAUCACCCAUGUCUACAUGUAUUUAACUAGU
[1]
  apparent Kd: 67.8 nM
[2]
  apparent Kd: 49.1 nM

## UUUUAACAUGAGGAUCACCCAUGUGAGGAUAUCGAAAUUUAUAUUUAUAUUAAUAAUUCGAGAAGGCACAUUUU
[1]
  apparent Kd: 172 nM
[2]
  apparent Kd: 165 nM

## UUUUACUAGUAAGGAUAUACUAGCGAUUAGCUUGUAGAAGGUACAGUCUUAUGUAUAACAUGUUAACAUGAGGAUCACCCAUGU
[3]
  apparent Kd: 62.1 nM
[4]
  apparent Kd: 34.5 nM

## UUUUAGGGAGGAUAUACAUUUUUUUUAUUAUCCUCAUUAAUACAUGAGGAUCACCCAUGUAGAAGGCCCAUUUU
[1]
  apparent Kd: 39.2 nM
[2]
  apparent Kd: 164 nM

## UUUUAUUGCAAGGAUAUGCAAAUUAUUAUUAAUGCAGAAGGUGCUACAUGAGGAUCACCCAUGUUUCUGGGUUU
[1]
  apparent Kd: 98.2 nM
[2]
  apparent Kd: 308 nM

## UUUUCCAGAGGAUAUGCGAAUAAAUAAAACUUUUUUUUUUAACAUGAGGAUCACCCAUGUAGAAGGCUGAUUUU
[1]
  apparent Kd: 47.9 nM
[2]
  apparent Kd: 48.5 nM

## UUUUGGCAUGUAGGAUAUGGGUCCGAUUAGGAUUUAGAAGGACAUGAGGAUCACCCAUGUGCAUUUAAUUGGUCAUUACCUUUU
[1]
  apparent Kd: 84.9 nM
[2]
  apparent Kd: 115 nM

## UUUUUAGCAGGAUAUAUCCACGACUACAUGAGGAUCACCCAUGUGGCCGCUUGAAGUUGUAUAGAAGGGCUUUUUU
[1]
  apparent Kd: 24.8 nM
[2]
  apparent Kd: 23.4 nM

## UUUUUAUAUGAAGGAUAUACUUAACAUGAGGAUCACCCAUGUGGUGUUGUGAGUGAGUGAGUUUAGUAGAAGGUCAAUUCUUUU
[1]
  apparent Kd: 236 nM
[2]
  apparent Kd: 205 nM
